From ChEMBL document CHEMBL2407028, “Discovery of novel oxazolidinedione derivatives as potent and selective mineralocorticoid receptor antagonists” (Bioorg Med Chem Lett, 2013)
pEC50, pIC50: −log10 of the molar value.

Assays:
Rattus norvegicus [1] = experiment: Dose normalized AUC in rat at 1 mg/kg, po; assay type: ADME, organism-based; design: dose 1 mg/kg, route oral; conditions: in vivo
Procedure, shortened: (§1)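 Rats dosed at 1 mg/kg iv (n = 2) or 1 mg/kg po (n = 3), formulated at 1 mg/mL in PEG 200:water (70:30). Blood concentrations measured by LC/MS/MS after protein precipitation with acetonitrile.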

Rattus norvegicus [2] = experiment: Dose normalized AUC in rat at 1 mg/kg, iv; assay type: ADME, organism-based; design: dose 1 mg/kg, route intravenous; conditions: in vivo; procedure, shortened: as §1
[3] = Cmax in rat at 1 mg/kg, iv and 1 mg/lg, po; assay type: ADME, organism-based; design: dose 1 mg/kg, route oral; conditions: in vivo; procedure, shortened: as §1
[4] = Half life in rat at 1 mg/kg, iv and 1 mg/lg, po; assay type: ADME, organism-based; design: dose 1 mg/kg, route oral; conditions: in vivo; procedure, shortened: as §1
[5] = Oral bioavailability in rat at 1 mg/kg; assay type: ADME, organism-based; conditions: in vivo; procedure, shortened: as §1
Progesterone receptor [6] = biological target: T1, Progesterone receptor (Homo sapiens, UniProt P06401); experiment: Antagonist activity at progesterone receptor beta (unknown origin) by NH Pro assay
T1 sequence (P06401 whole entry): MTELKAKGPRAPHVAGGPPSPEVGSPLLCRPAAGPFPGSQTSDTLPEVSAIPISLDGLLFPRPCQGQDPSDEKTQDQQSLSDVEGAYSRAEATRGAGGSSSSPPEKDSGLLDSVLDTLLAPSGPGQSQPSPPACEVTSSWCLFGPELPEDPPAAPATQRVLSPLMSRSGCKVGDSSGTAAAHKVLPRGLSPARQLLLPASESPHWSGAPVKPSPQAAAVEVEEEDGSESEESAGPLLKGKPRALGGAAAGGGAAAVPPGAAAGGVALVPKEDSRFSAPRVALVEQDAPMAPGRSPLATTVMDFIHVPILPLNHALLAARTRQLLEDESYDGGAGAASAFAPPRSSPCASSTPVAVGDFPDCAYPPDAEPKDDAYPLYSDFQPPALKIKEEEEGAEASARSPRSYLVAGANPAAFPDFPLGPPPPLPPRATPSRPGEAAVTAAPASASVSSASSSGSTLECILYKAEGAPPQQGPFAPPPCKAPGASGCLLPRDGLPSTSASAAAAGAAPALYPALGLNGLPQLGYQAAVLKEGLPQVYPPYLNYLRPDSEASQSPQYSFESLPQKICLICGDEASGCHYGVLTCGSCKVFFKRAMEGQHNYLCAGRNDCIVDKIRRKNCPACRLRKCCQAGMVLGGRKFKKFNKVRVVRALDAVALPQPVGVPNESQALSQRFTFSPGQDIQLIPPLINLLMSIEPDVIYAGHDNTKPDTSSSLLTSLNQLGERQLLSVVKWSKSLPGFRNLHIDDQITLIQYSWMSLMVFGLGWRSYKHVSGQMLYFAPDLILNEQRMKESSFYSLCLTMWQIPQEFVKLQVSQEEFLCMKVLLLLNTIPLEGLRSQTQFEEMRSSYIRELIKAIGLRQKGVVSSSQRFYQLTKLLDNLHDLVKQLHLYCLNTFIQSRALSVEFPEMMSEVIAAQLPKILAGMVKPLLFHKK

Estrogen receptor beta [7] = biological target: T2, Estrogen receptor beta (Homo sapiens, UniProt Q92731); experiment: Antagonist activity at estrogen receptor beta (unknown origin) by NH Pro assay
T2 sequence (Q92731 whole entry): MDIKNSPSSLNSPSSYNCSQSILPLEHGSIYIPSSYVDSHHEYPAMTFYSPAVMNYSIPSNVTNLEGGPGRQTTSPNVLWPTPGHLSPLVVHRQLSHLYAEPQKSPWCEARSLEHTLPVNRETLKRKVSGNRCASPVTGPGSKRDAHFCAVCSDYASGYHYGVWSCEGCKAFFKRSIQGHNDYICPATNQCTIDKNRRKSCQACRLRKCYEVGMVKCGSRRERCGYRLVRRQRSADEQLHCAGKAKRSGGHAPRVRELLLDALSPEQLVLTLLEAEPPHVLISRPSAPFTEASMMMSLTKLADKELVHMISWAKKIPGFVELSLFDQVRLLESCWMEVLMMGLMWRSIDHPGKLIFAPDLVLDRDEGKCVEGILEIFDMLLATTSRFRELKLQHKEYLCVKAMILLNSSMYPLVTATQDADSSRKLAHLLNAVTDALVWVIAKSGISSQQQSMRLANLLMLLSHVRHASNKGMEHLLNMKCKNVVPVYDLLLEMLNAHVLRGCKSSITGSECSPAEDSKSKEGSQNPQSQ

Progesterone receptor [8] = biological target: T1, Progesterone receptor; experiment: Agonist activity at progesterone receptor beta (unknown origin) by NH Pro assay
Estrogen receptor beta [9] = biological target: T2, Estrogen receptor beta; experiment: Agonist activity at estrogen receptor beta (unknown origin) by NH Pro assay
Estrogen receptor = biological target: T3, Estrogen receptor (Homo sapiens, UniProt P03372); experiment: Agonist activity at estrogen receptor alpha (unknown origin) by NH Pro assay
T3 sequence (P03372 whole entry): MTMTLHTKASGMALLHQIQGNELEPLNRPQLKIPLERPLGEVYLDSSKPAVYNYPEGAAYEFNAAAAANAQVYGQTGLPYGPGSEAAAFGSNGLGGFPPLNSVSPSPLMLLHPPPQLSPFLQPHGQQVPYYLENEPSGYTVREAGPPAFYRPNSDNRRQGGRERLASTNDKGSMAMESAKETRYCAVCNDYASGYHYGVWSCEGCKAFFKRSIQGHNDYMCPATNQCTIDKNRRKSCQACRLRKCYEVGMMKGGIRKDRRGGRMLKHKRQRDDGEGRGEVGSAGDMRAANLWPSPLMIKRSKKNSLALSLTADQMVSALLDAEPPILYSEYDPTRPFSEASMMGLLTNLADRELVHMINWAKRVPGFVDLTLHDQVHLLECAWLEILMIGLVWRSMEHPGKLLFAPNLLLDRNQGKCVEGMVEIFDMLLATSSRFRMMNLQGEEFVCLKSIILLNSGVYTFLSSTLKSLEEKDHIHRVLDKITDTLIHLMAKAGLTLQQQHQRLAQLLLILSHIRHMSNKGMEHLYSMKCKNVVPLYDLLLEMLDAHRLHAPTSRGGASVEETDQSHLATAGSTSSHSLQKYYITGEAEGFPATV

Androgen receptor [10] = biological target: T4, Androgen receptor (Homo sapiens, UniProt P10275); experiment: Agonist activity at androgen receptor (unknown origin) by NH Pro assay
T4 sequence (P10275 whole entry): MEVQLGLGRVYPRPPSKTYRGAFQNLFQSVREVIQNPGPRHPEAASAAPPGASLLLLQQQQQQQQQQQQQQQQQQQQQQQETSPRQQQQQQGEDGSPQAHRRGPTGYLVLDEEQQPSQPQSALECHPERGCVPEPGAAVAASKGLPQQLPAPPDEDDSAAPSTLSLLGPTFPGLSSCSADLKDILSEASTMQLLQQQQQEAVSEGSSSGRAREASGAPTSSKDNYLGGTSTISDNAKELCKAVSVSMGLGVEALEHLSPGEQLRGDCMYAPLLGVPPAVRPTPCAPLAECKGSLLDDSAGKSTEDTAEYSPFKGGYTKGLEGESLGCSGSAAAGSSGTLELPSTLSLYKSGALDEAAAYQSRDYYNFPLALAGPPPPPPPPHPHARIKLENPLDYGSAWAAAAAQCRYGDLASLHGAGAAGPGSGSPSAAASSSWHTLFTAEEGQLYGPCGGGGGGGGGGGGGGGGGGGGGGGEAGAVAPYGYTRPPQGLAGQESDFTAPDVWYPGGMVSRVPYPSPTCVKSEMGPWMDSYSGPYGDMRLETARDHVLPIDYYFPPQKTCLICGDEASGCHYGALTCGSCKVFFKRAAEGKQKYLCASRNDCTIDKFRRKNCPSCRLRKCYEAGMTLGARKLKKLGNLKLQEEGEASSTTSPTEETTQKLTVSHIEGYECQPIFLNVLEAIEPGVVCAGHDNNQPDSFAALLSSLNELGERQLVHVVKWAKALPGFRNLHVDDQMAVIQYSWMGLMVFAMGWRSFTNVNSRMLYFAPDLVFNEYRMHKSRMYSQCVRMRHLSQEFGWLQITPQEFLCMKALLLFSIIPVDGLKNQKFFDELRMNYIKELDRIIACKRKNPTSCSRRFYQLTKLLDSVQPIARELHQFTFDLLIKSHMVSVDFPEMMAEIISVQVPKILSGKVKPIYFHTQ

Androgen receptor [11] = biological target: T4, Androgen receptor; experiment: Antagonist activity at androgen receptor (unknown origin) by NH Pro assay

SMILES	AUC/dose (Rattus norvegicus [1]) [µM·kg·h/mg]	AUC/dose (Rattus norvegicus [2]) [µM·kg·h/mg]	Cmax [3] [nM]	half-life [4] [min]	bioavailability [5] [%]	pIC50 (Progesterone receptor [6])	pIC50 (Estrogen receptor beta [7])	pEC50 (Progesterone receptor [8])	pEC50 (Estrogen receptor beta [9])	pEC50 (Estrogen receptor)	pEC50 (Androgen receptor [10])	pIC50 (Androgen receptor [11])
COc1cc(CNC(=O)[C@@]2(Cc3ccccc3)OC(=O)N([C@@H]3CCc4ccccc43)C2=O)cc(OC)c1	0.24	0.89	98	150	28	5.09	4.82	< 4.70	< 4.70	< 4.70	< 4.70	4.92
C[C@H](c1ccc(F)cc1)N1C(=O)O[C@](Cc2ccc(F)cc2)(C(=O)NCc2ccc(Cl)c(Cl)c2)C1=O	0.24	0.46	120	138	63	5.44	4.82	< 4.70	< 4.70	< 4.70	< 4.70	< 4.70
